Data set [1] concerns Bacillus subtilis. As to the kind of experiment: Antibacterial activity against Bacillus subtilis MTCC-441 assessed as zone of inhibition at 1 ug/ml. The format is functional. To be noted: read-out: DIZ. In short, it runs like this: (§1)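 Disc diffusion on Nutrient Agar. Strains were first grown on NA for 24 h at 37 °C, then spread as a lawn. Compounds were dissolved in DMSO. Sterile 6 mm discs were saturated with test solution, dried under laminar flow and placed on the inoculated plates. Plates were incubated at 37 °C for 18–24 h, and clear-zone diameters were measured.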

The test system of data set [2] is Escherichia coli. Put plainly: Antibacterial activity against Escherichia coli MTCC-725 assessed as zone of inhibition at 1 ug/ml. The data set is classed as functional. To be noted: read-out: DIZ. In short, it runs like this:
as §1

In data set [3] the test system is Aeromonas hydrophila. Put plainly: Antibacterial activity against Aeromonas hydrophila MTCC-1739 assessed as zone of inhibition at 1 ug/ml. The data set is classed as functional. To be noted: read-out: DIZ. In short, it runs like this: as §1
In the next data set the test system is Mus musculus. As to the kind of experiment: Toxicity in po dosed Swiss albino mouse after 72 hrs. The data set is classed as organism-based. The conditions noted are these: in vivo.
Data set [4] concerns Anopheles stephensi. Put plainly: Larvicidal activity against Anopheles stephensi late III or early IV instar larvae assessed as mortality after 24 hrs. The data set is classed as functional. The conditions noted are these: for LC50: Anopheles stephensi, iv, 24 h. In short, it runs like this:
(§2)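 25 late III/early IV instar larvae in 250 mL water per beaker, exposed to a range of concentrations; a negative control ran with each set and malathion served as reference insecticide. Mortality was scored after 24 h in triplicate per sample. LC50 with 95% confidence limits was derived by Abbott's formula and log probit analysis.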

In data set [5] the test system is Anopheles stephensi. As to the kind of experiment: Larvicidal activity against Anopheles stephensi late III or early IV instar larvae assessed as mortality after 24 hrs relative to untreated control. The data set is classed as functional. In short, it runs like this:
as §2

The test system of data set [6] is Staphylococcus aureus. As to the kind of experiment: Antibacterial activity against Staphylococcus aureus MTCC-7443 assessed as zone of inhibition at 1 ug/ml. To be noted: read-out: DIZ. The format is functional. In short, it runs like this:
as §1

Data set [7] relates to Staphylococcus aureus. Put plainly: Antibacterial activity against Staphylococcus aureus MTCC-7443 assessed as zone of inhibition at 10 ug/disc. The conditions noted are these: read-out: DIZ. The format is functional. In short, it runs like this: as §1
For data set [8], the system named is Bacillus subtilis. As to the kind of experiment: Antibacterial activity against Bacillus subtilis MTCC-441 assessed as zone of inhibition at 10 ug/disc. The format is functional. To be noted: read-out: DIZ. In short, it runs like this: as §1
Data set [9] concerns Escherichia coli. Put plainly: Antibacterial activity against Escherichia coli MTCC-725 assessed as zone of inhibition at 10 ug/disc. To be noted: read-out: DIZ. The data set is classed as functional. In short, it runs like this: as §1
Data set [10] relates to Aeromonas hydrophila. As to the kind of experiment: Antibacterial activity against Aeromonas hydrophila MTCC-1739 assessed as zone of inhibition at 10 ug/disc. The data set is classed as functional. To be noted: read-out: DIZ. In short, it runs like this:
as §1

Molecules are shown by their SMILES. In brackets after ≈: the same amount, converted by molar mass.

Regarding `CC(C)(C)c1nnc2sc(C(C)(C)Oc3ccc(Cl)cc3)nn2c1=O`, the zone of inhibition at 1 µg/mL with Bacillus subtilis [1] was determined as 18.4 mm; with Escherichia coli [2], 21.1 mm; in the data set with Aeromonas hydrophila [3], 22.4 mm; with Staphylococcus aureus [6], 19.6 mm. Moreover, the MLD in the data set on Mus musculus came to 2260 mg/kg. Also, the LC90 in the data set on Anopheles stephensi [4] was found to be 87.49 µg/mL (≈ 231 µM). In addition, the median lethal concentration (LC50) in the data set on Anopheles stephensi [4] worked out at 55.2 µg/mL (≈ 146 µM). Further, the Ratio in the data set with Anopheles stephensi [5] came out at 0.15.

Regarding `Cc1cccc(C)c1OCc1nn2c(=O)c(C(C)(C)C)nnc2s1`, the zone of inhibition at 1 µg/mL with Bacillus subtilis [1] came out at 9.8 mm; in the data set on Escherichia coli [2], 11.4 mm; in the data set with Aeromonas hydrophila [3], 10.4 mm. Also, in the data set on Anopheles stephensi [4], the LC90 is 115.2 µg/mL (≈ 334 µM). Also, the LC50 with Anopheles stephensi [4] worked out at 103 µg/mL (≈ 298 µM). Moreover, the Ratio in the data set with Anopheles stephensi [5] is 0.11.

`Cc1cc(C)c(C)c(OCc2nn3c(=O)c(C(C)(C)C)nnc3s2)c1`: the zone of inhibition at 1 µg/mL in the data set with Bacillus subtilis [1] amounted to 15.6 mm; with Escherichia coli [2] it was 18.9 mm; in the data set on Aeromonas hydrophila [3], 15.6 mm; with Staphylococcus aureus [6] it was 17.6 mm. In the data set on Anopheles stephensi [4], the LC90 was 45.05 µg/mL (≈ 126 µM). For the same compound, in the data set with Anopheles stephensi [4], the LC50 was 39.8 µg/mL (≈ 111 µM). In the data set with Anopheles stephensi [5], the Ratio stood at 0.29.

With `CC(C)(C)c1nnc2sc(COc3ccc(Cl)cc3Cl)nn2c1=O`, the zone of inhibition at 1 µg/mL with Bacillus subtilis [1] was 12.9 mm; in the data set with Aeromonas hydrophila [3], 9.7 mm; in the data set on Staphylococcus aureus [6] it was 10.8 mm. Also, the LC90 with Anopheles stephensi [4] turned out to be 73.2 µg/mL (≈ 190 µM). For the same compound, the LC50 in the data set on Anopheles stephensi [4] was 48.7 µg/mL (≈ 126 µM). Moreover, the Ratio with Anopheles stephensi [5] came to 0.18.

Consider `Cc1cc(Cl)ccc1OCc1nn2c(=O)c(C(C)(C)C)nnc2s1`, for which the zone of inhibition at 1 µg/mL in the data set with Escherichia coli [2] was found to be 18.9 mm; in the data set on Aeromonas hydrophila [3], 19.6 mm; with Staphylococcus aureus [6], 12.6 mm. For the same compound, the LC90 in the data set on Anopheles stephensi [4] turned out to be 71.45 µg/mL (≈ 196 µM). Besides, in the data set with Anopheles stephensi [4], the median lethal concentration (LC50) is 49.3 µg/mL (≈ 135 µM). In addition, the Ratio in the data set on Anopheles stephensi [5] is given as 0.17.

For `CC(C)(C)c1nnc2sc(COc3cc(Cl)c(Cl)cc3Cl)nn2c1=O`, the zone of inhibition at 1 µg/mL is 19.3 mm in the data set on Bacillus subtilis [1], 16.5 mm in the data set on Escherichia coli [2], 17.5 mm in the data set on Aeromonas hydrophila [3] and 22.4 mm with Staphylococcus aureus [6]. Also, in the data set on Anopheles stephensi [4], the LC90 came out at 115.05 µg/mL (≈ 274 µM). Also, the 50% lethal concentration (LC50) with Anopheles stephensi [4] is 81.6 µg/mL (≈ 194 µM). Further, the Ratio with Anopheles stephensi [5] is 0.11.

As for `CC(C)(C)c1nnc2sc(COc3ccccc3[N+](=O)[O-])nn2c1=O`, the zone of inhibition at 1 µg/mL in the data set on Bacillus subtilis [1] came out at 16.8 mm; in the data set with Escherichia coli [2], 11.7 mm; in the data set on Aeromonas hydrophila [3] it was 9.6 mm; with Staphylococcus aureus [6] it was 19.8 mm. The LC90 in the data set on Anopheles stephensi [4] was found to be 105.04 µg/mL (≈ 291 µM). Besides, the LC50 in the data set with Anopheles stephensi [4] came to 70.5 µg/mL (≈ 195 µM). In the data set with Anopheles stephensi [5], the Ratio is reported as 0.12.

Consider `COc1ccccc1OCc1nn2c(=O)c(C(C)(C)C)nnc2s1`, for which the zone of inhibition at 1 µg/mL with Bacillus subtilis [1] came to 19.2 mm; with Escherichia coli [2] it was 15.6 mm; in the data set on Aeromonas hydrophila [3] it was 13.9 mm; in the data set on Staphylococcus aureus [6], 21.7 mm. Further, in the data set with Anopheles stephensi [4], the LC90 was 37.78 µg/mL (≈ 109 µM). Moreover, in the data set with Anopheles stephensi [4], the LC50 was 25.7 µg/mL (≈ 74.2 µM). Also, the Ratio with Anopheles stephensi [5] was found to be 0.34.

As for `CC(=O)c1ccc(OCc2nn3c(=O)c(C(C)(C)C)nnc3s2)cc1`, the zone of inhibition at 1 µg/mL in the data set with Bacillus subtilis [1] was determined as 25.7 mm; in the data set on Escherichia coli [2] it was 22.7 mm; with Aeromonas hydrophila [3] it was 19.3 mm; in the data set on Staphylococcus aureus [6], 18.7 mm. In the data set on Mus musculus, this compound had an MLD of 1820 mg/kg. Also, the LC90 with Anopheles stephensi [4] worked out at 135.9 µg/mL (≈ 379 µM). For the same compound, in the data set on Anopheles stephensi [4], the LC50 was 86.6 µg/mL (≈ 242 µM). Also, the Ratio in the data set on Anopheles stephensi [5] is given as 0.1.

As for `CC(C)(C)c1nnc2sc(COc3ccc(I)cc3)nn2c1=O`, the zone of inhibition at 1 µg/mL with Bacillus subtilis [1] worked out at 11.9 mm. In addition, in the data set with Anopheles stephensi [4], the LC90 was determined as 124.77 µg/mL (≈ 282 µM) and the LC50 came out at 77.5 µg/mL (≈ 175 µM). Besides, the Ratio with Anopheles stephensi [5] is 0.11.

For `CC(C)(C)c1nnc2sc(COc3ccc(Cl)cc3)nn2c1=O`, the values for the zone of inhibition at 1 µg/mL with Bacillus subtilis [1], in the data set on Escherichia coli [2] and with Aeromonas hydrophila [3] were 11.2 mm, 13.9 mm and 12.5 mm, respectively. Further, the LC90 with Anopheles stephensi [4] came to 90.45 µg/mL (≈ 258 µM). For the same compound, the LC50 in the data set with Anopheles stephensi [4] stood at 61.3 µg/mL (≈ 175 µM). The Ratio with Anopheles stephensi [5] is 0.14.

On to `CN[C@@H]1[C@H](O[C@H]2[C@H](O[C@H]3[C@H](O)[C@@H](O)[C@H](N=C(N)N)[C@@H](O)[C@@H]3N=C(N)N)O[C@@H](C)[C@]2(O)C=O)O[C@@H](CO)[C@H](O)[C@H]1O` [STREPTOMYCIN], for which the zone of inhibition at 10 µg/disc was 31.5 mm in the data set with Staphylococcus aureus [7], 33.6 mm in the data set with Bacillus subtilis [8], 26.3 mm with Escherichia coli [9] and 22.4 mm with Aeromonas hydrophila [10].

As to `CCOC(=O)CC(SP(=S)(OC)OC)C(=O)OCC` (configuration not stated) [MALATHION], in the data set with Anopheles stephensi [4], the LC90 is 12.01 µg/mL (≈ 36.4 µM) and the median lethal concentration (LC50) is 8.7 µg/mL (≈ 26.3 µM).

Regarding `CC(C)(C)c1nnc2sc(COc3ccccc3Cl)nn2c1=O`, the zone of inhibition at 1 µg/mL with Bacillus subtilis [1] amounted to 18.9 mm; with Escherichia coli [2] it was 19.5 mm; with Aeromonas hydrophila [3], 16.5 mm; with Staphylococcus aureus [6], 16.6 mm. Moreover, the LC90 in the data set with Anopheles stephensi [4] was found to be 113.57 µg/mL (≈ 324 µM). Moreover, in the data set with Anopheles stephensi [4], the LC50 turned out to be 72.8 µg/mL (≈ 208 µM). Also, the Ratio in the data set on Anopheles stephensi [5] came out at 0.12.

Regarding `CC(C)(C)c1nnc2sc(COc3ccccc3)nn2c1=O`, the zone of inhibition at 1 µg/mL in the data set with Escherichia coli [2] was 10.9 mm. Besides, in the data set on Anopheles stephensi [4], the LC90 was 120.98 µg/mL (≈ 382 µM) and the 50% lethal concentration (LC50) came to 79.2 µg/mL (≈ 250 µM). In addition, in the data set with Anopheles stephensi [5], the Ratio was determined as 0.11. In the data set on Staphylococcus aureus [6], the zone of inhibition at 1 µg/mL was 12.3 mm.

Turning to `CC(C)(C)c1nnc2sc(COc3ccc(O)cc3)nn2c1=O`, the zone of inhibition at 1 µg/mL with Escherichia coli [2] was found to be 14.3 mm; in the data set on Aeromonas hydrophila [3] it was 10.5 mm; in the data set with Staphylococcus aureus [6], 11.7 mm. In the data set with Mus musculus, this compound registered an MLD of 1360 mg/kg. Also, the LC90 in the data set with Anopheles stephensi [4] was found to be 32.11 µg/mL (≈ 96.6 µM). Further, in the data set with Anopheles stephensi [4], the LC50 was 21.7 µg/mL (≈ 65.3 µM). In the data set on Anopheles stephensi [5], the Ratio is reported as 0.4.

As a reminder, the LC50 is the concentration that kills 50% of the test population.

(Values after ChEMBL document CHEMBL3351710, “Synthesis of novel thiadiazolotriazin-4-ones and study of their mosquito-larvicidal and antibacterial properties” (Eur J Med Chem, 2014).)
